Test results from PMC10245921 (bioRxiv, 2023).
Values joined by “and” are separate entries in the source; they are usually repeats but may differ in a detail not shown here. Equal entries are not always repeated. Where no end group is shown, it is not given here. The star is where a group is joined. FITC = O=C1OC2(c3ccc(O)cc3Oc3cc(O)ccc32)c2ccc(NC(=S)*)cc21

B1: FITC-conjugated CD44 peptide (SRRRCGQKKKLVINSGNGAVEDYK-FITC) (peptide)
peptide: SRRRCGQKKKLVINSGNGAVEDYK(FITC)

Assays:
MSN FERM domain = MSN FERM domain (Homo sapiens, UniProt P26038); test: Surface plasmon resonance; type: binding
Sequence of MSN FERM domain (P26038 1-345): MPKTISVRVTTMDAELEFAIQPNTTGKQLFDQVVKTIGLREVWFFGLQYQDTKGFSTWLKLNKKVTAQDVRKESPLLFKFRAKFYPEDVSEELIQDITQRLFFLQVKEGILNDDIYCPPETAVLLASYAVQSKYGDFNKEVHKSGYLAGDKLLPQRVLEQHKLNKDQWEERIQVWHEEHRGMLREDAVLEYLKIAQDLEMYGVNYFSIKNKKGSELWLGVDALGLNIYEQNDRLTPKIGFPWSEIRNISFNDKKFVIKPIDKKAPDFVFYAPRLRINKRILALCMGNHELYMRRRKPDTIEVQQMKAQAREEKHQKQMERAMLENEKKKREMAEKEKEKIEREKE
Summary of the method: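 MSN FERM domain is amine-coupled to a CM5 chip in acetate pH 4, to 4000 RU. Multi-cycle kinetics use test compound at 0.5–8 μM. KD comes from a 1:1 binding model fit.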

MSN = MSN (Homo sapiens, UniProt P26038); test: Thermal shift assay of MSN with compounds; type: binding; settings: two experiments
Sequence of MSN (P26038 1-345): as above
Summary of the method: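 Precipitate is removed by centrifugation, then the mix is incubated 30 min at RT. Sypro Orange is added at 20x and the sample ramped 25→95 °C at 1 °C/min. Tm comes from a Boltzmann fit; ΔTm versus DMSO is averaged over two experiments.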

MSN–CD44 interaction = MSN–CD44 interaction (Homo sapiens, UniProt P26038); test: MSN–CD44 TR-FRET assay; type: binding; settings: for IC50: IC50, confirmatory TR-FRET dose response, Fig. 4D, primary hits; for increase in potency relative to compound 2: MSN–CD44 TR-FRET
Sequence of MSN–CD44 interaction (P26038 1-345): as above

[1] = molecular target: GST-tagged MSN and Flag-tagged CD44 (Homo sapiens, UniProt P26038); test: GST-pull down assay in cell lysates; type: binding; settings: full length proteins in cell lysates
Sequence of GST-tagged MSN and Flag-tagged CD44 (P26038 whole entry): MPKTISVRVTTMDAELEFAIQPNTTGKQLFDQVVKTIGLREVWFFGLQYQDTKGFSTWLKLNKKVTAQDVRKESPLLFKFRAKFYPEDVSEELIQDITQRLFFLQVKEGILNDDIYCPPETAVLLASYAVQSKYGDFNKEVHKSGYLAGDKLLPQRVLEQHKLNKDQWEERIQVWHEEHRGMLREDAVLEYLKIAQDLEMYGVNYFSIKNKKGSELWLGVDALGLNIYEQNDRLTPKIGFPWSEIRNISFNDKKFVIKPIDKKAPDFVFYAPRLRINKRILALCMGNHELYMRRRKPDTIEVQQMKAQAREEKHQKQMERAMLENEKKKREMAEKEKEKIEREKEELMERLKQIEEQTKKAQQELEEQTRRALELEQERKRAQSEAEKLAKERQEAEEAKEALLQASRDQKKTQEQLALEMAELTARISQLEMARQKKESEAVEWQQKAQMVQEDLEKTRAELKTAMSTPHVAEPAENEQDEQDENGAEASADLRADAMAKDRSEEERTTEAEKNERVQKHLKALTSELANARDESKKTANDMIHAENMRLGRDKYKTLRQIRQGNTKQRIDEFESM
Summary of the method: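 HEK293 cells co-express full-length GST-MSN and Venus-Flag-CD44; Venus marks CD44 expression. Lysates are diluted in 10 mM HEPES pH 7.5, 150 mM NaCl, 0.25% Triton X-100 with protease and phosphatase inhibitors. They are dose-treated with test compound in DMSO, rotating 1 h at 4 °C, then captured on GST resin for 1.5 h at 4 °C and washed three times. SDS-PAGE and immunoblotting detect Flag (CD44) and GST (MSN). Two experiments.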

[2] = molecular target: LgBiT-MSN(T588D) and SmBit-CD44 (Homo sapiens, UniProt P26038, T558D); test: NanoBiT split luciferase assay in live cells; type: cell-based
Sequence of LgBiT-MSN(T588D) and SmBit-CD44 (P26038 whole entry T558D): as the sequence (P26038 whole entry) above, with T558D counted along it
Summary of the method: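 HEK293T cells (DMEM, 10% FBS, penicillin/streptomycin, 37 °C, 5% CO2) are seeded at 6000 cells/well. Next day they are transfected with CD44-SmBiT (C-terminal) and LgBiT-MSN(T558D) (N-terminal) plasmids, 20 ng and 5 ng, using Fugene HD; LgBiT-MSN(T558A) is the negative control. After 18 h, 2-fold dilutions of test compound (6.25–0.098 μM, DMSO) are added for 3 h. Nano-Glo Live Cell Reagent is added for 20 min at 37 °C, then luminescence is read. Two independent experiments.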

SYK-FCER1G = SYK-FCER1G (Homo sapiens, UniProt P43405); test: SYK TR-FRET counter screen; type: binding
[3] = Solubility by nephelometry; type: physicochemical
[4] = molecular target: FERM domain of human MSN (residues 1–345), wild type, 6His tag cleaved (human, UniProt P26038 1-345); test: FRET or BRET
[5] = molecular target: 6His-tagged FERM domain of human MSN (residues 1–345), wild type (human, UniProt P26038 1-345); test: FRET or BRET
[6] = molecular target: B1; test: FRET or BRET
[7] = IC50, CD44–MSN interaction in live cells (approximate), NanoBiT, live cells

For `Nc1ccc(C(=O)Nc2ccc(-c3nc4ccc(NC(=O)c5ccc(N)cc5)cc4s3)cc2)cc1.O=C(O)C(F)(F)F.O=C(O)C(F)(F)F` [Compound 1, 4-amino-N-(4-(6-(4-aminobenzamido)benzo[d]thiazol-2-yl)phenyl)benzamide bis(2,2,2-trifluoroacetate)], the Kd (MSN FERM domain) was 4200 nM, the “av. ΔTm of MSN compared to DMSO alone” value (MSN; at 20 μM) was 1–2 °C and the IC50 (MSN–CD44 interaction) was 5000 to 20000 nM. The “activity in GST-pulldown assay” value [1] was “active”, the IC50 [2, 7] was roughly 600 nM and the IC50 ([2]; IC50, NanoBiT bioluminescence assay, HEK293 cells, 2 independent experiments) was 570 nM and 690 nM.

In the case of `O=C(Nc1ccc(-c2nc3ccccc3[nH]2)cc1)c1cccc(Cl)c1` [Compound 2b, N-(4-(1H-benzo[d]imidazol-2-yl)phenyl)-3-chlorobenzamide], the “activity in the counter screen” value (SYK-FCER1G) is reported as “no activity”, the “av. ΔTm of MSN compared to DMSO alone” value (MSN; at 50 μM) is reported as 1.2 °C and the “increase in potency relative to compound 2” value (MSN–CD44 interaction) is reported as 2 fold. For the same molecule, the “activity in GST-pulldown assay” value [1] was “able to inhibit” and the “solubility in aqueous/PBS buffer” value [3] was “improved solubility”.

In the case of `COc1ccc(C(=O)Nc2ccc(-c3nc4ccccc4[nH]3)cc2)c(OC)c1` [Compound 2a, N-(4-(1H-benzo[d]imidazol-2-yl)phenyl)-2,4-dimethoxybenzamide], the “activity in the counter screen” value (SYK-FCER1G) is reported as “no activity”, the “av. ΔTm of MSN compared to DMSO alone” value (MSN; at 50 μM) is reported as 1.3 °C and the “increase in potency relative to compound 2” value (MSN–CD44 interaction) is reported as 8 fold. The “activity in GST-pulldown assay” value [1] was “able to inhibit” and the “solubility in aqueous/PBS buffer” value [3] was “improved solubility”.

For `COc1ccccc1C(=O)Nc1ccc(-c2nc3ccccc3[nH]2)cc1` [Compound 2, N-(4-(1H-benzo[d]imidazol-2-yl)phenyl)-2-methoxybenzamide], the Kd (MSN FERM domain) was 700 nM, the “av. ΔTm of MSN compared to DMSO alone” value (MSN; at 20 μM) was 1–2 °C and the IC50 (MSN–CD44 interaction) was 5000 to 20000 nM. The “activity in GST-pulldown assay” value [1] was “active”, the IC50 [2, 7] was roughly 200 nM and the “solubility in aqueous/PBS buffer” value [3] was “low solubility”.

B1: binds [4]; binds [5].

B2: FERM domain of human MSN (1–345) L281R, 6His tag cleaved (domain or fragment)
chain: MPKTISVRVTTMDAELEFAIQPNTTGKQLFDQVVKTIGLREVWFFGLQYQDTKGFSTWLKLNKKVTAQDVRKESPLLFKFRAKFYPEDVSEELIQDITQRLFFLQVKEGILNDDIYCPPETAVLLASYAVQSKYGDFNKEVHKSGYLAGDKLLPQRVLEQHKLNKDQWEERIQVWHEEHRGMLREDAVLEYLKIAQDLEMYGVNYFSIKNKKGSELWLGVDALGLNIYEQNDRLTPKIGFPWSEIRNISFNDKKFVIKPIDKKAPDFVFYAPRLRINKRIRALCMGNHELYMRRRKPDTIEVQQMKAQAREEKHQKQMERAMLENEKKKREMAEKEKEKIEREKE
For B2, the “fold higher concentration than wild type needed to inhibit” value [6] was 10 fold.

B3: FERM domain of human MSN (1–345) H288A, 6His tag cleaved (domain or fragment)
chain: MPKTISVRVTTMDAELEFAIQPNTTGKQLFDQVVKTIGLREVWFFGLQYQDTKGFSTWLKLNKKVTAQDVRKESPLLFKFRAKFYPEDVSEELIQDITQRLFFLQVKEGILNDDIYCPPETAVLLASYAVQSKYGDFNKEVHKSGYLAGDKLLPQRVLEQHKLNKDQWEERIQVWHEEHRGMLREDAVLEYLKIAQDLEMYGVNYFSIKNKKGSELWLGVDALGLNIYEQNDRLTPKIGFPWSEIRNISFNDKKFVIKPIDKKAPDFVFYAPRLRINKRILALCMGNAELYMRRRKPDTIEVQQMKAQAREEKHQKQMERAMLENEKKKREMAEKEKEKIEREKE
In the case of B3, the “fold higher concentration than wild type needed to inhibit” value [6] is reported as 10 fold.
